Redox H2O2 prof = compounds producing H2O2 with reducing agent – biochemical, NIH compound library profiling, artefact control for MLSCN library redox annotation, primary screen; activation, % at 10 µM; AID 878, 2007; DTT-dependent redox cycling H2O2, phenol red/HRP absorbance; 100% = 100 µM peroxide control, 0% = buffer; 200,000 compounds, 0.03% hits;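 active = activation of at least 50% relative to the plate's high and low controls in the primary single-dose screen; inactive = activation below 50%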;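 note: compound incubated with DTT at 0.8 mM final as the reducing agent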
Lmaj promast = Leishmania major promastigote growth inhibition, primary screen; Leishmania major promastigotes, resazurin fluorescence viability; inhibition, % at 10 µM; 200,000 compounds, 9% hits; AID 1063, 2008;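 note: promastigotes grown with compound for 44 hours at 28 °C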
PfGluPho inh = PfG6PD enzyme inhibitors, primary screen, biochemical, fluorescence intensity, uHTS | glucose-6-phosphate dehydrogenase-6-phosphogluconolactonase (Plasmodium falciparum 3D7) | PfGluPho enzyme, NADPH resazurin-diaphorase fluorescence | inhibition, % at 20 µM | 350,000 compounds, 0.78% hits | AID 504690, 2011;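 active = inhibition reaching at least a set limit at 20 µM in the primary screen, cut at about 59% in these data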;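 note: 0% = DMSO wells with substrate and 100% = DMSO wells lacking glucose-6-phosphate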
Diaphorase inh = diaphorase inhibitors and chemical oxidizers, primary screen, counter-screen for diaphorase-coupled primary assays, biochemical, uHTS, resorufin fluorescence; diaphorase resazurin-to-resorufin fluorescence, NADH, 16 min; bacterial (C. kluyveri) enzyme, not human; inhibition, % at 20 µM; 190,000 compounds, 0.69% hits;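 active = primary screen inhibition at 20 µM above a set limit, cut at about 50% in these data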;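 note: plate controls were DMSO with full reaction for no effect and wells lacking NADH for full effect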
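material = Clostridium kluyveri diaphorase enzyme | amount = 0.14 U/mL diaphorase, enzyme working solution | schedule = incubation 16 min, room temperature | detection = fluorescence of resorufin formed from resazurin, Ex 544/Em 590 nm | benchmarks = positive control minus NADH, DMSO neutral control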
Diaphorase act = compounds boosting diaphorase resazurin reduction – biochemical, uHTS, resorufin fluorescence, counter-screen for diaphorase-coupled primary assays, primary screen; Diaphorase/resazurin coupled assay, 16 min; active compounds read high; 1 = vehicle wells, 0 = NADH-free wells; activation factor at 20 µM; 190,000 compounds, 0.005% hits; AID 1229, 2008;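 active = diaphorase activity raised at least twofold by the compound at 20 µM; inactive = activation factor below 2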
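Assay system: bacterial diaphorase enzyme (C. kluyveri) / Input: enzyme 0.07 U/mL final / Medium: 50 mM HEPES pH 7.4 with 4.542 mM MgCl2, 0.005% Tween 20 / Doses: single compound dose of 20 µM, 1% DMSO final / Incubation: 16 min enzyme reaction, ambient temperature / Signal: fluorescence, excitation 544 nm and emission 590 nm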
G6PDH CS = L. mesenteroides G6PDH inhibitors, counter-screen for G6PDH-coupled screening assays, biochemical, Leuconostoc mesenteroides enzyme | glucose-6-phosphate dehydrogenase [Leuconostoc mesenteroides] | Purified L. mesenteroides G6PDH, diaphorase/resazurin coupled fluorescence, 45 min | inhibition, % at 5 µM | 200,000 compounds, 0.12% hits
Numbers without * were called inactive; x = no result shown. The full list was thinned out, with hits kept by preference. Cut-off read from the data, not from the text of the source, unless noted: active = inhibition above about 50%; inactive = the rest.

SMILES	Redox H2O2 prof	Lmaj promast	PfGluPho inh	Diaphorase inh	Diaphorase act	G6PDH CS
CCOc1ccc(-c2nnn(CC(=O)Nc3cc(OC)cc(OC)c3)n2)cc1OCC	-1.1	-3.9	-11.3	18.1	0.8	1.7
OCC[C@@H]1C[C@H](O)[C@@H](O)[C@]2(OCc3ccc4ccccc4c32)O1	x	x	14.3	x	x	x
CN(C)CCCN(C(=O)CCOc1ccccc1)c1nc2c(F)cccc2s1	-0.2	50.3*	12.8	11.8	0.9	0.3
Cc1csc(SCC(=O)Nc2ccc(Cl)cn2)n1	-0.5	-6.1	5.4	7.1	0.9	11.8
Cc1onc(-c2c(F)cccc2Cl)c1C(=O)Nc1cccc(Cn2cccn2)c1	0.8	62.6*	8.7	-1.6	1	10.3
O=C(Cc1csc(N2CCOCC2)n1)N/N=C/c1ccc(Cl)cc1Cl	0.0	69.3*	-44.5	15.7	0.8	0.7
O=C(NCCSCc1ccccc1)c1ccc(F)cc1	0.0	-2.6	9.7	3.6	1	-0.5
O=C(/C=C/c1ccc(Cl)cc1)NCCCN1CCOCC1	x	x	1.4	x	x	x
Cc1nc2ccccn2c1C(=O)NNC(=O)Nc1cccc(C(F)(F)F)c1	x	x	-1.1	x	x	x
C/C(=N\N=C(N)N)c1cccc([N+](=O)[O-])c1	0.3	63.5*	-6.5	2.2	1	0.3
Cc1ccc(C2SCCN2C(=O)c2ccc([N+](=O)[O-])cc2)cc1 (stereo not drawn)	0.3	50.0*	-1.9	18.6	0.8	10.4
O=C(Cc1c(F)cccc1Cl)NC1CCN(Cc2ccccc2)CC1	x	x	12.2	x	x	x
CC(C)OCC(O)CN1CCC(Cc2ccccc2)CC1 (stereo not drawn)	x	x	9.4	x	x	x
CC(=O)N/N=C/c1c(C)[nH]n(-c2ccccc2)c1=O	-0.1	-5.3	-16.0	55.8*	0.4	18.4
COc1ccc(C2CC(c3ccccc3Cl)Nc3ncnn32)cc1OC (stereo not drawn)	1.0	76.0*	-20.5	-4.8	1	8.9
O=C(/C=C\Nc1ccc(Cl)cn1)c1ccc(Br)cc1	0.0	20.4	1.0	-7.3	1.1	7.9
N=c1c(C(=O)NCc2ccc(F)cc2)cc2c(=O)n3ccccc3nc2n1Cc1cccnc1	0.6	70.9*	6.6	-4.0	1	5.0
COc1ccc(C2C(C#N)=C(/N=C/N3CCN(C)CC3)OC3=C2C(=O)CC(C)(C)C3)cc1OC (stereo not drawn)	0.4	63.9*	-2.3	-12.4	1.1	4.1
COc1cc(C(C(=O)NC2CCCCC2)N(C(=O)Cc2c[nH]c3ccccc23)c2ccc(C)cc2)cc(OC)c1OC (stereo not drawn)	0.3	89.9*	29.8	19.4	0.8	7.6
COc1ccc2[nH]c(=O)c(CN(C(=O)c3ccco3)C3CCCCC3)cc2c1	0.6	94.0*	10.5	-0.3	1	14.0
CC(C)(CNS(=O)(=O)c1ccc(Cl)cc1)N1CCCCC1	-0.5	81.3*	3.0	5.7	0.9	6.5
CC(C)(CNC(=O)CO/N=C1/C=C2CCC3C(C(O)C[C@@]4(C)C3CC[C@]4(O)C(=O)CO)[C@@]2(C)CC1)C(O)C(=O)O (stereo partly drawn)	x	x	-6.5	x	x	x
Cc1cccc(/C=N/Nc2cc(N3CCOCC3)nc(N3CCOCC3)n2)c1	0.8	87.4*	20.9	72.1*	0.3	30.2
COc1cccc(CNn2cnnc2)c1OCc1ccc(F)cc1	-0.2	1.0	6.5	17.2	0.8	5.3
C=CCc1ccccc1OCC(O)CN1CCN(c2ccc(C)cc2)CC1 (stereo not drawn)	-0.3	69.3*	15.0	21.1	0.8	-3.3
SMILES	Redox H2O2 prof	Lmaj promast	PfGluPho inh	Diaphorase inh	Diaphorase act	G6PDH CS
FC(F)(F)c1ccccc1C1C2=C(Nc3ncnn31)c1ccccc1CCC2 (stereo not drawn)	0.2	95.9*	x	-1.2	1	11.2
CCCCN(CC)CCNC(=O)c1nn(-c2ccc(OC)cc2)c(=O)c2c1c1ccccc1n2C	-0.4	6.6	0.8	-8.7	1.1	-3.9
COc1ccc(C(=O)O)cc1S(=O)(=O)NCc1ccccn1	x	x	14.1	x	x	x
CCOC(=O)CC(NC(=O)c1ccc(C)cc1)c1ccc(OC)cc1 (stereo not drawn)	0.0	6.8	-8.1	6.2	0.9	0.9
COC(=O)c1ccc(N)c(N=CC2=C(O)CC(C)(C)CC2=O)c1	-0.1	-2.2	10.6	20.4	0.8	3.2
Cc1cccc(NS(=O)(=O)c2ccc3c(c2)OCCO3)c1	0.1	73.7*	-6.6	7.5	0.9	4.0
O=C(CN(c1ccccc1)S(=O)(=O)c1ccccc1)NCCSCc1ccco1	2.0	68.2*	18.6	15.7	0.8	7.6
COC(=O)C1CCN(C(=O)c2cc(S(=O)(=O)N3CCCCC3)ccc2Cl)CC1	x	x	-1.4	x	x	x
CNC[C@H](O)c1ccc(O)c(O)c1	8.4	0.0	31.4	58.6*	0.4	64.2*
CCCN(CCC)c1nc(N(CCC)CCC)[nH]c(=O)n1	-1.3	57.3*	-20.5	7.8	0.9	5.5
CCOC(=O)c1[nH]c2cc(OC)c(OC)cc2c1NC(=O)CN(C)C1CCCCC1	2.6	60.6*	0.2	28.7	0.7	-3.3
C/C(=N\O)c1cc(Cl)ccc1O	x	x	20.3	x	x	x
Cc1ccccc1N1C(=O)C(Oc2ccc(Cl)cc2)C1CNC(C)(C)C (stereo not drawn)	-0.6	87.4*	-8.7	6.7	0.9	10.3
CC1CN(CCCCOc2ccc(F)cc2)CC(C)O1 (stereo not drawn)	-0.5	85.2*	-2.2	14.4	0.9	7.2
CSc1cccc(NC(=S)N(CCCN2CCCC(C)C2)Cc2cccs2)c1 (stereo not drawn)	-0.4	98.7*	18.4	3.6	1	8.3
CCN=c1sc2ccccc2n1CC(O)COc1ccccc1 (stereo not drawn)	0.1	99.5*	24.6	2.9	1	5.1
CC(=O)C1=C(N2CCCCC2)CCC1=O	2.6	-6.2	-15.7	-1.0	1	26.4
COc1cc(C2N(C)CCC3(OCCO3)C2(C)C)cc(OC)c1OC (stereo not drawn)	0.1	57.9*	0.1	8.4	0.9	5.7
CCN(CC)CCn1c(NCc2nc3ccccc3n2Cc2ccccc2)nc2ccccc21	0.2	100.1*	-7.7	2.9	1	-7.9
COc1cccc(/C=C/C(=O)c2cccc([N+](=O)[O-])c2)c1OC	-1.7	100.1*	16.4	35.3	0.6	7.4
COc1ccccc1-c1cc(C(=O)N/N=C/c2ccc(C)s2)c2ccccc2n1	0.1	83.2*	17.9	20.8	0.8	3.4

Bioassay records (PubChem)
